How the values were obtained:
E. coli mutant strains = assay: Relative MIC measurement of mutant and evolved strains; format: cell-based, Escherichia coli
wild-type E. coli = assay: Experimental evolution of resistance followed by MIC measurement; format: cell-based, Escherichia coli
[1] = tested on: antibiotic-resistant bacteria; assay: Antibiotic MIC in the presence of subinhibitory PGLA; format: cell-based, Escherichia coli; details: tetracycline (TET) resistant strain; ½ MIC PGLA (MIC against the wild-type)
Procedure, shortened: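 Each level was tested alone and alongside MIC determination of the antibiotic the strain was adapted to. Growth with peptide alone was scored as growth rate.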

[2] = tested on: E. coli K12 wild-type and antibiotic-resistant strains; assay: Antibiotic-PGLA combination screen; format: cell-based, Escherichia coli; details: Loewe additivity, EC90%
Procedure, shortened: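 E. coli K12 BW25113 wild-type and 21 strains adapted to one of 10 antibiotics were tested. Single agents ran as 1.6-fold 8-step dilutions spanning 10.5x below to 2.6x above each strain's MIC, plus dilution series at 7 antibiotic:peptide ratios (7:1 to 1:7). Wells received 5×10^4 cells from overnight culture, then 24 h at 30°C, 300 rpm, OD600. Expected (Loewe) and measured EC90% gave CIr per ratio; CI is the mean of the 7 CIr values.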

[3] = tested on: 60 antibiotic-resistant Escherichia coli strains; format: cell-based
[4] = tested on: antibiotic-resistant E. coli strains; assay: Membrane integrity measurement; format: cell-based, Escherichia coli; details: sensitive strains could not grow on medium with 6% bile acid
Procedure, shortened: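 Bile acid sensitivity came from the high-throughput screen in MS medium. About 103 bacteria/ml were pin-inoculated and grown 24 h at 30°C, 300 rpm, with OD600 read once. Resistant strains ran in 4 replicates and wild-type in 12 on the same plate, and growth arrest was scored per well. Strains unable to grow with 6% bile acid were grouped as sensitive.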

CAP18-resistant bacteria = assay: Susceptibility of CAP18-resistant evolved bacteria to antibiotics; format: cell-based; details: preliminary results

For O=C1CN(/N=C/c2ccc([N+](=O)[O-])o2)C(=O)N1 [nitrofurantoin], the “effect of ompC loss-of function mutation on susceptibility” value (E. coli mutant strains; ompC mutation inserted into wild-type E. coli) was “conferred resistance”.
For Peptide Glycine-Leucine Amide [PGLA], the “susceptibility of the marR single point mutant (marR*)” value (E. coli mutant strains; marR mutation in E. coli BW25113 or E. coli ATCC 25922) was “collateral sensitivity”, the “evolution of resistance to the peptide” value (wild-type E. coli; laboratory evolution, 160 generations) was “marginal” and the “cross-resistance between PGLA and ciprofloxacin or tetracycline in evolved lines” value (wild-type E. coli; laboratory-evolved lines) was “no substantial cross-resistance”. The “growth rate reduction by the peptide applied alone” value [1] was 40%, the “interaction of PGLA with tetracycline (TET), wild-type strain” value ([2]; E. coli K12 wild-type, 0.86<CI<1.14 no interaction) was “no interaction” and the “interaction of PGLA with tetracycline (TET), tetracycline-resistant strain TET3” value ([2]; TET3, CI≤0.86 synergism) was “strong synergism”.
For “bactenecin 5 (RFRPPIRRPPIRPPFYPPFRPPIRPPIFPPIRPPFRPPLGPFP; Bactenecin-5; UniProt P19660 131-173, looked up) [BAC5]”, the “interaction of tobramycin-resistant strains with the peptide” value ([3]; tobramycin-resistant E. coli strains) was “cross-resistance rather than collateral sensitivity”.
bile acid was tested, and the “percentage of antibiotic-resistant strains more susceptible than the wild-type” value [4] was 75%.
In the case of cecropin P1 [CP1], the “collateral sensitivity of antibiotic-resistant strains towards the peptide” value ([3]; 60 laboratory-evolved antibiotic-resistant E. coli strains) was “rarely show collateral sensitivity”.
With “rabbit 18-kDa cationic antimicrobial protein [CAP18]” the “consequence of evolving resistance to the peptide” value (CAP18-resistant bacteria) was “collateral sensitivity to several conventional antibiotics”.
